The source of these data is ChEMBL document CHEMBL1240433, “Design, synthesis, and antitubercular evaluation of novel series of 3-benzofuran-5-aryl-1-pyrazolyl-pyridylmethanone and 3-benzofuran-5-aryl-1-pyrazolylcarbonyl-4-oxo-naphthyridin analogs” (Eur J Med Chem, 2010).

The test system of one assay is Vero. The assay can be described thus: Cytotoxicity against african green monkey Vero after 72 hrs by MTT assay. Format: cell-based. The following applies: Chlorocebus sabaeus. The method in brief:
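Mammalian Vero cells were used to determine IC50. The read-out was cellular reduction of MTT to a formazan product, measured with a non-radioactive cell proliferation kit.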
In general terms: Tetrazolium dyes change colour on reduction, which living cells bring about.

Assay [1] concerns Mycobacterium tuberculosis. The experiment in a line: Antitubercular activity against Mycobacterium tuberculosis ATCC 35801 infected in CD1 mouse lung at 25 mg/kg, iv after 6 weeks. Format: functional. The essentials: (§1)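 Female CD-1 mice, 6 weeks old, six per group, were infected intravenously via the caudal vein with 10^6 to 10^7 viable organisms. Dosing at 25 mg/kg intraperitoneally began 10 days after infection. Viable counts came from serial 10-fold dilutions on 7H10 agar after incubation at 37 °C in ambient air for up to 6 weeks, compared with vehicle-treated controls.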

In assay [2] the test system is Mycobacterium tuberculosis. The assay can be described thus: Antitubercular activity against Mycobacterium tuberculosis H37Rv after 6 weeks. Format: functional. The essentials: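 Lowenstein-Jensen slope assay. DMSO stocks of 250 and 10 µg/mL were each mixed 0.8 mL into 7.2 mL L.J. medium, then inspissated at 75-80 °C for 3 days. A loopful of culture was dispersed with glass beads in sterile water by vortexing for 2 min and streaked onto the slopes. DMSO-only and drug-free media served as controls. Bacterial counts were read after 6 weeks at 37 °C.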

For assay [3], the system named is Mycobacterium tuberculosis. The experiment in a line: Antitubercular activity against Mycobacterium tuberculosis ATCC 35801 infected in CD1 mouse spleen at 25 mg/kg, iv after 6 weeks. Format: functional. The method in brief:
as §1

pIC50: −log10 of the molar value. Values after ≈ are worked out from the molar mass of the structure shown.

Regarding `CCn1cc(C(=O)N2N=C(c3cc4ccccc4o3)CC2c2ccc(Cl)cc2)c(=O)c2ccc(C)nc21` (stereo not given), in the assay on Vero, the pIC50 (commonly the negative decadic logarithm of the IC50, by convention in mol/L) is less than 3.79. For the same molecule, the log10cfu in assay [1] stood at 11.52; in assay [3] it was 12.12. Moreover, the MIC – broadly, the smallest concentration in the dilution series that meets the test's criterion for growth inhibition – in assay [2] is 8.3 mg/L (≈ 16.2 µM).
As to `CCn1cc(C(=O)N2N=C(c3cc4ccccc4o3)CC2c2ccco2)c(=O)c2ccc(C)nc21` (stereo not given), in the assay with Vero, the pIC50 was less than 3.73. The results for the log10cfu in assay [1] and in assay [3] were 9.66 and 10.52, respectively. The molecule also registered a minimal inhibitory concentration (MIC) in assay [2] of 7.5 mg/L (≈ 16.1 µM).
For the molecule `CCn1cc(C(=O)N2N=C(c3cc4ccccc4o3)CC2c2ccccc2C(=O)O)c(=O)c2ccc(C)nc21` (stereo not given), the pIC50 with Vero is less than 3.71. The log10cfu in assay [1] is listed as 5.12; in assay [3], 6.16. In assay [2], this molecule came in with an MIC of 4.5 mg/L (≈ 8.64 µM).
On the same counts, the results for `O=C(c1ccncc1)N1N=C(c2cc3ccccc3o2)CC1c1cccc([N+](=O)[O-])c1` (stereo not given) are less than 3.62, 10.8, 11.6 and 7.5 mg/L (≈ 18.2 µM).
On the same counts, the results for `CCn1cc(C(=O)N2N=C(c3cc4ccccc4o3)CC2c2ccccc2[N+](=O)[O-])c(=O)c2ccc(C)nc21` (stereo not given) are less than 4.07, 5.67, 6.12 and 1.9 mg/L (≈ 3.64 µM).
In the case of `CO[C@H]1/C=C/O[C@@]2(C)Oc3c(C)c(O)c4c(O)c(c(/C=N/N5CCN(C)CC5)c(O)c4c3C2=O)NC(=O)/C(C)=C\C=C\[C@H](C)[C@H](O)[C@@H](C)[C@@H](O)[C@@H](C)[C@H](OC(C)=O)[C@@H]1C` [RIFAMPIN], the negative-log IC50 (pIC50) in the assay with Vero was less than 4.13. Also, the results for the log10cfu in assay [1] and in assay [3] were 3.21 and 3.98, respectively. The molecule also yielded an MIC in assay [2] of 0.6 mg/L (≈ 0.729 µM).
On the same counts, the results for `CCn1cc(C(=O)N2N=C(c3cc4ccccc4o3)CC2c2ccccc2)c(=O)c2ccc(C)nc21` (stereo not given) are less than 3.68, 12.23, 12.98 and 9.8 mg/L (≈ 20.6 µM).
As for `COc1ccc(C2CC(c3cc4ccccc4o3)=NN2C(=O)c2ccncc2)c(O)c1` (stereo not given), the pIC50 in the assay with Vero was less than 3.72. In addition, the log10cfu in assay [1] was 6.98; in assay [3], 6.52. The MIC in assay [2] is 3.3 mg/L (≈ 7.98 µM).
Taken in the same sequence, the figures for `CCn1cc(C(=O)N2N=C(c3cc4ccccc4o3)CC2/C=C/c2ccccc2)c(=O)c2ccc(C)nc21` (stereo not given) were less than 3.77, 4.61, 6.32 and 5.5 mg/L (≈ 10.9 µM).
Taken in the same sequence, the figures for `CCn1cc(C(=O)N2N=C(c3cc4ccccc4o3)CC2c2ccc(N(C)C)cc2)c(=O)c2ccc(C)nc21` (stereo not given) were less than 3.68, 4.82, 6.53 and 9.2 mg/L (≈ 17.7 µM).
Take `CCn1cc(C(=O)N2N=C(c3cc4ccccc4o3)CC2c2ccccc2OC)c(=O)c2ccc(C)nc21` (stereo not given): in the assay on Vero, the pIC50 is less than 3.73. Besides, the log10cfu amounted to 6.87 in assay [1] and 6.13 in assay [3]. In assay [2], the MIC turned out to be 5.5 mg/L (≈ 10.9 µM).
On the same counts, the results for `O=C(c1ccncc1)N1N=C(c2cc3ccccc3o2)CC1c1ccc(O)cc1` (stereo not given) are less than 3.70, 7.46, 8.2 and 4.5 mg/L (≈ 11.7 µM).
Take `COc1ccc(C2CC(c3cc4ccccc4o3)=NN2C(=O)c2ccncc2)cc1` (stereo not given): the pIC50 in the assay on Vero is less than 3.70. The values for the log10cfu in assay [1] and in assay [3] were 8.6 and 9.24, respectively. The molecule further gave an MIC in assay [2] of 6.8 mg/L (≈ 17.1 µM).
On the same counts, the results for `O=C(O)c1ccccc1C1CC(c2cc3ccccc3o2)=NN1C(=O)c1ccncc1` (stereo not given) are less than 3.77, 6.24, 5.42 and 2.2 mg/L (≈ 5.35 µM).
Taken in the same sequence, the figures for `O=C(c1ccncc1)N1N=C(c2cc3ccccc3o2)CC1c1ccco1` (stereo not given) were less than 3.68, 11.4, 12.6 and 9.6 mg/L (≈ 26.9 µM).
Taken in the same sequence, the figures for `CCn1cc(C(=O)N2N=C(c3cc4ccccc4o3)CC2c2cccc([N+](=O)[O-])c2)c(=O)c2ccc(C)nc21` (stereo not given) were less than 3.78, 2.65, 3.25 and 2.3 mg/L (≈ 4.41 µM).
In the assay on Vero, `O=C(c1ccncc1)N1N=C(c2cc3ccccc3o2)CC1c1ccccc1[N+](=O)[O-]` (stereo not given) gave a pIC50 of less than 3.61. For the same molecule, the log10cfu in assay [1] is recorded as 9.5; in assay [3], 10.5. This molecule gave an MIC in assay [2] of 8.2 mg/L (≈ 19.9 µM).
In the case of `COc1ccccc1C1CC(c2cc3ccccc3o2)=NN1C(=O)c1ccncc1` (stereo not given), in the assay with Vero, the pIC50 is less than 3.69. Moreover, the values for the log10cfu in assay [1] and in assay [3] were 9.65 and 10.6, respectively. This molecule gave a minimal inhibitory concentration (MIC) in assay [2] of 6.5 mg/L (≈ 16.4 µM).
Taken in the same sequence, the figures for `O=C(c1ccncc1)N1N=C(c2cc3ccccc3o2)CC1c1ccc(Cl)cc1` (stereo not given) were less than 3.66, 13.8, 12.4 and 11.5 mg/L (≈ 28.6 µM).
Taken in the same sequence, the figures for `O=C(c1ccncc1)N1N=C(c2cc3ccccc3o2)CC1/C=C/c1ccccc1` (stereo not given) were less than 3.67, 10.8, 11.6 and 8.6 mg/L (≈ 21.9 µM).
Molecule `O=C(c1ccncc1)N1N=C(c2cc3ccccc3o2)CC1c1ccccc1Cl` (stereo not given) showed a pIC50 with Vero of less than 3.68. For the same molecule, the figures for the log10cfu in assay [1] and in assay [3] were 12.5 and 12.2, respectively. Moreover, the MIC in assay [2] came to 10.6 mg/L (≈ 26.4 µM).
On the same counts, the results for `CCn1cc(C(=O)N2N=C(c3cc4ccccc4o3)CC2c2ccc(OC)cc2)c(=O)c2ccc(C)nc21` (stereo not given) are less than 3.81, 9.32, 10.77 and 6.3 mg/L (≈ 12.4 µM).
Taken in the same sequence, the figures for `NNC(=O)c1ccncc1` [ISONIAZID] were less than 3.88, 4.62, 5.45 and 0.32 mg/L (≈ 2.33 µM).
On the same counts, the results for `CCn1cc(C(=O)N2N=C(c3cc4ccccc4o3)CC2c2ccc(O)cc2)c(=O)c2ccc(C)nc21` (stereo not given) are less than 3.83, 5.49, 7.21 and 3.2 mg/L (≈ 6.5 µM).
Take `CCn1cc(C(=O)N2N=C(c3cc4ccccc4o3)CC2c2ccccc2Cl)c(=O)c2ccc(C)nc21` (stereo not given): in the assay on Vero, the pIC50 is less than 3.75. The results for the log10cfu in assay [1] and in assay [3] were 10.85 and 10.96, respectively. This molecule also gave an MIC in assay [2] of 7.8 mg/L (≈ 15.3 µM).
On the same counts, the results for `CCn1cc(C(=O)N2N=C(c3cc4ccccc4o3)CC2c2ccc(OC)cc2O)c(=O)c2ccc(C)nc21` (stereo not given) are less than 3.81, 8.42, 9.28 and 4.2 mg/L (≈ 8.04 µM).
On the same counts, the results for `CN(C)c1ccc(C2CC(c3cc4ccccc4o3)=NN2C(=O)c2ccncc2)cc1` (stereo not given) are less than 3.68, 14.4, 15.8 and 9.2 mg/L (≈ 22.4 µM).
On the same counts, the results for `O=C(c1ccncc1)N1N=C(c2cc3ccccc3o2)CC1c1ccccc1` (stereo not given) are less than 3.68, 9.4, 10.6 and 8.5 mg/L (≈ 23.1 µM).
`CCn1cc(C(=O)N2N=C(c3cc4ccccc4o3)CC2c2ccccc2O)c(=O)c2ccc(C)nc21` (stereo not given): the pIC50 with Vero was less than 3.80. Besides, the log10cfu in assay [1] was 4.11; in assay [3], 5.36. Also, the MIC in assay [2] was 1.2 mg/L (≈ 2.44 µM).
`O=C(c1ccncc1)N1N=C(c2cc3ccccc3o2)CC1c1ccccc1O` (stereo not given) showed a pIC50 with Vero of less than 3.71. Also, the log10cfu in assay [1] amounted to 7.2; in assay [3], 9.45. The molecule further returned an MIC in assay [2] of 3.7 mg/L (≈ 9.65 µM).
